≈ marks a conversion by molar mass, not a printed value. Calls of active or inactive are those of the source. No cut-off for these calls is given here.
Experiments:
[1] = tested on: Mycobacterium tuberculosis; experiment: Antitubercular activity against Mycobacterium tuberculosis H37Rv; type: functional
How it was run: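 Mycobacterium tuberculosis strain H37Rv; minimum inhibitory concentration (MIC) taken as the lowest level needed to inhibit bacterial growth; isoniazid and pyrazinamide served as reference drugs.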

[2] = Acute toxicity in mouse at 300 mg/kg, ip administered as single dose; type: organism-based; settings: in vivo
How it was run: (§1)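 Mice, single intraperitoneal dose, following OECD Guideline for testing of chemicals; three mice per dose level; doses tested 10–300 mg/kg. Read-out is the number of survivors out of 3, used to estimate the expected LD50 range.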

Streptococcus pyogenes = experiment: Antibacterial activity against Streptococcus pyogenes; type: functional
Microsporum canis = experiment: Antifungal activity against Microsporum canis; type: functional
Trichophyton rubrum = experiment: Antifungal activity against Trichophyton rubrum; type: functional
Escherichia coli = experiment: Antibacterial activity against Escherichia coli; type: functional
Pseudomonas aeruginosa = experiment: Antibacterial activity against Pseudomonas aeruginosa; type: functional
Trichophyton tonsurans = experiment: Antifungal activity against Trichophyton tonsurans; type: functional
Candida albicans = experiment: Antifungal activity against Candida albicans; type: functional
Staphylococcus aureus [3] = experiment: Antibacterial activity against methicillin resistant Staphylococcus aureus; type: functional
Epidermophyton floccosum = experiment: Antifungal activity against Epidermophyton floccosum; type: functional
Klebsiella pneumoniae = experiment: Antibacterial activity against Klebsiella pneumoniae; type: functional
Proteus vulgaris = experiment: Antibacterial activity against Proteus vulgaris; type: functional
Neisseria gonorrhoeae = experiment: Antibacterial activity against Neisseria gonorrhoeae; type: functional
Shigella flexneri = experiment: Antibacterial activity against Shigella flexneri; type: functional
Staphylococcus aureus [4] = experiment: Antibacterial activity against Staphylococcus aureus; type: functional
Citrobacter braakii = experiment: Antibacterial activity against Citrobacter braakii; type: functional
Serratia marcescens = experiment: Antibacterial activity against Serratia marcescens; type: functional
[5] = tested on: Trichophyton interdigitale; experiment: Antifungal activity against Trichophyton mentagrophytes var. interdigitale; type: functional
Nannizzia gypsea = experiment: Antifungal activity against Trichophyton gypseum; type: functional
Rattus norvegicus [6] = experiment: Antiinflammatory activity in rat model of carrageenan-induced paw edema assessed as inhibition of hind paw swelling at 15 mg/kg, ip measured after 5 hrs; type: functional, organism-based
[7] = Antioxidant activity assessed as trolox equivalent of ABTS radical scavenging activity measured after 1 hr by UV-vis spectrophotometric method; type: functional
How it was run: (§2)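 ABTS cation-radical decolorization was read spectrophotometrically as the fall in absorbance after 1 h. Trolox was the reference. TEAC was taken as the ratio of concentration-response slopes, test/Trolox, and IC50 was also derived. Data are mean ± SEM, n = 3.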

Erythrocyte [8] = experiment: Antioxidant activity in human erythrocytes assessed as protection against AAPH-induced hemolysis at 400 uM preincubated for 20 mins followed by AAPH addition and measured after 2 hrs by spectrophotometric method relative to control; type: functional; settings: time 140 min, 2.333 h
How it was run: (§3)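 Erythrocyte hemolysis assay with AAPH as the free-radical initiator, testing 50 and 400 µM. Results are expressed as relative protection of membranes against oxidative damage, each the mean of two independent experiments.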

[9] = Antioxidant activity assessed as AAPH scavenging activity by measuring residual fluorescence at 10 uM measured at 1 min interval for 30 mins by ORAC fluorescein assay relative to control; type: functional
How it was run: (§4)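 ORAC-FL assay with fluorescein as the probe and AAPH as the peroxyl radical generator. The loss of fluorescence over time was followed, and the result is given as % fluorescence restored at 10 and 50 µM. Each value is the mean of two independent experiments.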

[10] = Acute toxicity in mouse at 75 mg/kg, ip administered as single dose; type: organism-based; settings: in vivo; how it was run: as §1
Erythrocyte [11] = experiment: Antioxidant activity in human erythrocytes assessed as protection against AAPH-induced hemolysis at 50 uM preincubated for 20 mins followed by AAPH addition and measured after 2 hrs by spectrophotometric method relative to control; type: functional; settings: time 140 min, 2.333 h; how it was run: as §3
[12] = Drug metabolism assessed as nitric oxide release in absence of rat plasma by Griess reagent based assay; type: cell-free
[13] = Antioxidant activity assessed as AAPH scavenging activity by measuring residual fluorescence at 50 uM measured at 1 min interval for 30 mins by ORAC fluorescein assay relative to control; type: functional; how it was run: as §4
[14] = Selectivity index, ratio of IC50 for HDF cells to IC50 for human HeLa cells; type: toxicity; settings: HDF cells versus HeLa cells, read-out: Ratio IC50
Rattus norvegicus [15] = experiment: Antiinflammatory activity in rat model of carrageenan-induced paw edema assessed as inhibition of hind paw swelling at 15 mg/kg, ip measured after 1 hr relative to control; type: functional
NHDF = experiment: Cytotoxicity against HDF cells; type: cell-based, Homo sapiens
Rattus norvegicus [16] = experiment: Analgesic activity in rat assessed as prolongation of latency period at 15 mg/kg, ip measured after 1 hr by hot-plate test relative to control; type: functional
How it was run: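 Hot-plate test in rats. Compounds were given by intraperitoneal injection. Latency was read at 1 h and, for some compounds, also at 2 h after dosing. Results are expressed as % prolongation of the latent period versus vehicle-treated control. Significance was given as p-values.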

Rattus norvegicus [17] = experiment: Antiinflammatory activity in rat model of carrageenan-induced paw edema assessed as inhibition of hind paw swelling at 15 mg/kg, ip measured after 3 hrs relative to control; type: functional
HeLa = experiment: Cytotoxicity against human HeLa cells; type: functional, cell-based; settings: for IC50: Homo sapiens, HeLa, read-out: IC50
Trichophyton violaceum = experiment: Antifungal activity against Trichophyton violaceum; type: functional
[18] = Acute toxicity in mouse at 150 mg/kg, ip administered as single dose; type: organism-based; settings: in vivo; how it was run: as §1
[19] = Drug metabolism assessed as nitric oxide release in presence of rat plasma by Griess reagent based assay; type: cell-free
[20] = Acute toxicity in mouse at 10 mg/kg, ip administered as single dose; type: organism-based; settings: in vivo; how it was run: as §1
[21] = Antioxidant activity assessed as ABTS radical scavenging activity measured after 1 hr by UV-vis spectrophotometric method; type: functional; how it was run: as §2
[22] = Homo sapiens, NHDF, read-out: IC50

Row | Structure (SMILES) | MIC [1] [mg/L] | MIC (Streptococcus pyogenes) [mg/L] | MIC (Microsporum canis) [mg/L] | MIC (Trichophyton rubrum) [mg/L] | MIC (Escherichia coli) [mg/L] | MIC (Pseudomonas aeruginosa) [mg/L] | MIC (Trichophyton tonsurans) [mg/L] | MIC (Candida albicans) | MIC (Epidermophyton floccosum) [mg/L] | MIC (Klebsiella pneumoniae) [mg/L] | MIC (Proteus vulgaris) [mg/L] | MIC (Neisseria gonorrhoeae) [mg/L] | MIC (Shigella flexneri) [mg/L] | MIC (Staphylococcus aureus [4]) [mg/L] | MIC (Citrobacter braakii) [mg/L] | MIC (Serratia marcescens) [mg/L] | MIC [5] [mg/L] | MIC (Nannizzia gypsea) [mg/L] | Activity (Rattus norvegicus [6]) | Activity [7] | other results
1 | O=Nc1c(C(F)(F)F)n[nH]c1-c1ccco1 | 6.2 (≈ 26.8 µM) | 7.8 (≈ 33.7 µM) | 12.5 (≈ 54.1 µM) | 12.5 (≈ 54.1 µM) | 62.5 (≈ 270 µM) | > 500 | 50 (≈ 216 µM) | 25 mg/L (≈ 108 µM) | 50 (≈ 216 µM) | 125 (≈ 541 µM) | 62.5 (≈ 270 µM) | 15.6 (≈ 67.5 µM) | 125 (≈ 541 µM) | 31.2 (≈ 135 µM) | 125 (≈ 541 µM) | 125 (≈ 541 µM) | 50 (≈ 216 µM) | 25 (≈ 108 µM) | Active | 0.02 equiv | Activity [2]: Toxic; MIC (Staphylococcus aureus [3]): 15.6 mg/L (≈ 67.5 µM)
2 | O=Nc1c(C(F)(F)F)n[nH]c1-c1cccs1 | 3.1 (≈ 12.5 µM) | 7.8 (≈ 31.6 µM) | 25 (≈ 101 µM) | 12.5 (≈ 50.6 µM) | 250 (≈ 1010 µM) | > 500 | 50 (≈ 202 µM) | 50 mg/L (≈ 202 µM) | 50 (≈ 202 µM) | 500 (≈ 2020 µM) | 31.2 (≈ 126 µM) | 62.5 (≈ 253 µM) | 500 (≈ 2020 µM) | 15.6 (≈ 63.1 µM) | 250 (≈ 1010 µM) | 250 (≈ 1010 µM) | 50 (≈ 202 µM) | 50 (≈ 202 µM) | Active | 0.02 equiv | MIC (Staphylococcus aureus [3]): 62.5 mg/L (≈ 253 µM); fold change (FC) (Erythrocyte [8]): 1.12; Activity [9]: -56.2%; Activity [10]: Toxic; fold change (FC) (Erythrocyte [11]): 1.18; Drug metabolism [12]: Metabolite not detected; Activity [13]: -98.7%
3 | O=Nc1c(C(F)(F)F)n[nH]c1-c1ccccc1 | 0.36 (≈ 1.49 µM) | 7.8 (≈ 32.3 µM) | > 200 | > 200 | 62.5 (≈ 259 µM) | 125 (≈ 518 µM) | > 200 | 100 mg/L (≈ 415 µM) | > 200 | 62.5 (≈ 259 µM) | 31.2 (≈ 129 µM) | 62.5 (≈ 259 µM) | 31.2 (≈ 129 µM) | 31.2 (≈ 129 µM) | 62.5 (≈ 259 µM) | 62.5 (≈ 259 µM) | > 200 | > 200 | Active | inactive | selectivity ratio [14]: 0.76; inhibition (Rattus norvegicus [15]): inactive; IC50 (NHDF; [22]): 1.42 µM; Activity (Rattus norvegicus [16]): 51.7%; inhibition in vivo at 15 mg/kg (Rattus norvegicus [17]): 32%; Activity (HeLa): Dose-dependent effect; IC50 (HeLa): 1.86 µM; MIC (Staphylococcus aureus [3]): 62.5 mg/L (≈ 259 µM); MIC (Trichophyton violaceum): > 200 mg/L; fold change (FC) (Erythrocyte [8]): 1.05; Activity [9]: -80.4%; fold change (FC) (Erythrocyte [11]): 0.99; Activity [13]: -119%
4 | Cc1[nH]nc(C(F)(F)F)c1N=O | 1.62 (≈ 9.05 µM) | 7.8 (≈ 43.6 µM) | 25 (≈ 140 µM) | 25 (≈ 140 µM) | 250 (≈ 1400 µM) | 500 (≈ 2790 µM) | 50 (≈ 279 µM) | 50 mg/L (≈ 279 µM) | 50 (≈ 279 µM) | 500 (≈ 2790 µM) | 31.2 (≈ 174 µM) | 15.6 (≈ 87.1 µM) | 250 (≈ 1400 µM) | 31.2 (≈ 174 µM) | 250 (≈ 1400 µM) | 250 (≈ 1400 µM) | 50 (≈ 279 µM) | 50 (≈ 279 µM) | Active | inactive | Activity [18]: Toxic; selectivity ratio [14]: > 1.62; IC50 (NHDF; nhdf): Not Active; Activity (HeLa): Dose-dependent effect; IC50 (HeLa): 61.6 µM; MIC (Staphylococcus aureus [3]): 62.5 mg/L (≈ 349 µM)
5 | Cn1nc(C(F)(F)F)c(N=O)c1-c1ccccc1 |  | > 500 | 100 (≈ 392 µM) | 12.5 (≈ 49 µM) | > 500 | > 500 | 3.12 (≈ 12.2 µM) | inactive | 0.38 (≈ 1.49 µM) | > 500 | > 500 | 62.5 (≈ 245 µM) | > 500 | > 500 | > 500 | > 500 | 12.5 (≈ 49 µM) | 25 (≈ 98 µM) | Active | 0.01 equiv | Activity [18]: Non-Toxic; selectivity ratio [14]: 0.77; inhibition (Rattus norvegicus [15]): inactive; IC50 (NHDF; [22]): 49.5 µM; Activity (Rattus norvegicus [16]): 80.2%; inhibition (Rattus norvegicus [17]): inactive; Activity (HeLa): Dose-dependent effect; IC50 (HeLa): 63.9 µM; MIC (Trichophyton violaceum): 6.25 mg/L (≈ 24.5 µM); fold change (FC) (Erythrocyte [8]): 1.02; Activity [9]: 3%; fold change (FC) (Erythrocyte [11]): 1; Drug metabolism [12]: Metabolite not detected; Drug metabolism [19]: Metabolite detected; Activity [13]: 16.1%
6 | Cl.Nc1c(C(F)(F)F)n[nH]c1-c1cccs1 |  | > 250 | 200 | 200 | > 250 | > 250 | > 200 | > 200 mg/L | 200 | > 250 | > 250 | 62.5 | > 250 | > 250 | > 250 | > 250 | > 200 | > 200 |  |  | Activity [18]: Toxic; Activity [20]: Non-Toxic; MIC (Trichophyton violaceum): > 200 mg/L; Activity [10]: Toxic; IC50 [21]: 13.3 µM
